Activity calls are given as the source filed them. No cut-off for these calls is given here.
Tests used:
EOL1 [1] = assay: Antitumor activity against human EOL-1 cells xenografted in nu/nu mouse assessed as tumor growth inhibition at 25 mg/kg/day, ip; type: functional; details: read-out: TGI
Procedure, shortened: (§1)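 Female nu/nu mice (6 weeks) given subcutaneous right-flank injection of 5 million EOL-1 cells in PBS/Matrigel 1:1. At 200–400 mm3 tumors, randomized to groups of 6 and dosed daily i.p. for 14 days at 25, 50 or 100 mg/kg/d in 0.5% methylcellulose/0.4% Tween80. Tumor volume = W²×L/2, measured daily.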

EOL1 [2] = assay: Antitumor activity against human EOL-1 cells xenografted in nu/nu mouse assessed as tumor growth inhibition at 50 mg/kg/day, ip; type: functional; details: read-out: TGI; procedure, shortened: as §1
[3] = target: T1, Platelet-derived growth factor receptor alpha (Homo sapiens, UniProt P16234); details: NCI-H1703, 1 uM
EOL1 [4] = assay: Antiproliferative activity against human EOL-1 cells after 72 hrs by CellTiter-Glo or CCK-8 assay; type: functional; details: EOL1, 72 h
Procedure, shortened: (§2)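 Cells in RPMI 1640 with 10% FBS at 37 °C, 5% CO2, seeded at 1–3 × 10^4 cells/mL with serial compound dilutions for 72 h. Viability read by CellTiter-Glo luminescence or CCK-8 absorbance (450/655 nm), normalized to DMSO control.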

[5] = target: T1, Platelet-derived growth factor receptor alpha; details: 100 nM
[6] = Tmax in Sprague-Dawley rat at 1 mg/kg, iv; type: ADME, organism-based; details: in vivo
Procedure, shortened: (§3)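 Male Sprague-Dawley rats, 6–8 weeks old and fasted overnight, dosed IV at 1 mg/kg or PO at 10 mg/kg. Formulation was 5% DMSO/40% PEG400/55% saline (1 mg/mL). Jugular blood collected on heparin from 1 min to 8 h (IV) or 5 min to 24 h (PO). Plasma separated by centrifugation at 2–8 °C and stored at −80 °C.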

[7] = AUC (0 to infinity) in Sprague-Dawley rat at 1 mg/kg, iv; type: ADME, organism-based; set-up: dose 1 mg/kg, time infinity, route intravenous; details: in vivo
Procedure, shortened: (§4)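 Male Sprague-Dawley rats (6–8 weeks) fasted overnight, dosed IV or orally; compound dissolved in 5% DMSO/40% PEG400/55% saline (dosing solution 1 mg/mL). Blood (~0.2 mL) from jugular vein into heparin; IV sampling 1 min–8 h, oral 5 min–24 h. Plasma separated by centrifugation at 2–8 °C, stored at −80 °C until analysis.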

[8] = target: T1, Platelet-derived growth factor receptor alpha; details: 1 uM
[9] = Oral bioavailability in Sprague-Dawley rat at 10 mg/kg; type: ADME, organism-based; details: in vivo; procedure, shortened: as §3
[10] = Cytotoxicity against mouse BA/F3 cells after 72 hrs by CellTiter-Glo or CCK-8 assay; type: cell-based, BaF3
Procedure, shortened: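 Parental BaF3 or IL-3-independent TEL-kinase BaF3 lines, made by retroviral infection and puromycin selection, grown in RPMI 1640 with 10% FBS. Cells seeded at 1–3 × 10^4 cells/mL with serial compound concentrations for 72 h. Viability read by CellTiter-Glo luminescence or CCK-8 absorbance at 450/655 nm and normalised to DMSO. GI50 obtained by triplicate testing with linear regression. Selectivity is the ratio of the two GI50 values.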

[11] = target: T1, Platelet-derived growth factor receptor alpha; details: NCI-H1703, 1 uM; remark: listed apart in the source
[12] = Cmax in Sprague-Dawley rat at 1 mg/kg, iv; type: ADME, organism-based; set-up: dose 1 mg/kg, route intravenous; details: in vivo; procedure, shortened: as §3
[13] = target: T1, Platelet-derived growth factor receptor alpha; details: NCI-H1703, 1 uM; remark: listed apart in the source
NCI-H1703 [14] = assay: Antiproliferative activity against human NCI-H1703 cells after 72 hrs by CellTiter-Glo or CCK-8 assay; type: functional; details: NCI-H1703, 72 h; procedure, shortened: as §2
[15] = Tmax in Sprague-Dawley rat at 10 mg/kg, po; type: ADME, organism-based; details: in vivo; procedure, shortened: as §3
[16] = target: T1, Platelet-derived growth factor receptor alpha; details: 1 uM; remark: listed apart in the source
EOL1 [17] = assay: Antitumor activity against human EOL-1 cells xenografted in nu/nu mouse assessed as tumor growth inhibition at 100 mg/kg/day, ip; type: functional; details: read-out: TGI; procedure, shortened: as §1
[18] = AUC (0 to t) in Sprague-Dawley rat at 10 mg/kg, po; type: ADME, organism-based; details: in vivo; procedure, shortened: as §4
NCI-H1703 [19] = assay: Antiproliferative activity against human NCI-H1703 cells after 72 hrs in presence of PDGF-AA by CellTiter-Glo or CCK-8 assay; type: functional; details: NCI-H1703, 72 h; procedure, shortened: as §2
[20] = AUC (0 to t) in Sprague-Dawley rat at 1 mg/kg, iv; type: ADME, organism-based; details: in vivo; procedure, shortened: as §4
Mus musculus = assay: Toxicity in nu/nu mouse xenografted with human EOL-1 cells assessed as change in body weight at 25 to 100 mg/kg/day, ip; type: organism-based; details: in vivo
Procedure, shortened: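 Female nu/nu mice, 6 weeks old, implanted subcutaneously in the right flank with 5 million EOL-1 cells in PBS/Matrigel 1:1. At tumour size 200–400 mm³, mice randomised into groups of 6 and given daily IP doses of 25, 50 or 100 mg/kg in 0.5% methylcellulose/0.4% Tween80, or vehicle, for 14 days. Body weight measured daily and normalised to initial weight; mean ± SEM.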

[21] = Cmax in Sprague-Dawley rat at 10 mg/kg, po; type: ADME, organism-based; set-up: dose 10 mg/kg, route oral; details: in vivo; procedure, shortened: as §3
[22] = AUC (0 to infinity) in Sprague-Dawley rat at 10 mg/kg, po; type: ADME, organism-based; set-up: dose 10 mg/kg, route oral, time infinity; details: in vivo; procedure, shortened: as §4

T1 sequence (P16234 whole entry): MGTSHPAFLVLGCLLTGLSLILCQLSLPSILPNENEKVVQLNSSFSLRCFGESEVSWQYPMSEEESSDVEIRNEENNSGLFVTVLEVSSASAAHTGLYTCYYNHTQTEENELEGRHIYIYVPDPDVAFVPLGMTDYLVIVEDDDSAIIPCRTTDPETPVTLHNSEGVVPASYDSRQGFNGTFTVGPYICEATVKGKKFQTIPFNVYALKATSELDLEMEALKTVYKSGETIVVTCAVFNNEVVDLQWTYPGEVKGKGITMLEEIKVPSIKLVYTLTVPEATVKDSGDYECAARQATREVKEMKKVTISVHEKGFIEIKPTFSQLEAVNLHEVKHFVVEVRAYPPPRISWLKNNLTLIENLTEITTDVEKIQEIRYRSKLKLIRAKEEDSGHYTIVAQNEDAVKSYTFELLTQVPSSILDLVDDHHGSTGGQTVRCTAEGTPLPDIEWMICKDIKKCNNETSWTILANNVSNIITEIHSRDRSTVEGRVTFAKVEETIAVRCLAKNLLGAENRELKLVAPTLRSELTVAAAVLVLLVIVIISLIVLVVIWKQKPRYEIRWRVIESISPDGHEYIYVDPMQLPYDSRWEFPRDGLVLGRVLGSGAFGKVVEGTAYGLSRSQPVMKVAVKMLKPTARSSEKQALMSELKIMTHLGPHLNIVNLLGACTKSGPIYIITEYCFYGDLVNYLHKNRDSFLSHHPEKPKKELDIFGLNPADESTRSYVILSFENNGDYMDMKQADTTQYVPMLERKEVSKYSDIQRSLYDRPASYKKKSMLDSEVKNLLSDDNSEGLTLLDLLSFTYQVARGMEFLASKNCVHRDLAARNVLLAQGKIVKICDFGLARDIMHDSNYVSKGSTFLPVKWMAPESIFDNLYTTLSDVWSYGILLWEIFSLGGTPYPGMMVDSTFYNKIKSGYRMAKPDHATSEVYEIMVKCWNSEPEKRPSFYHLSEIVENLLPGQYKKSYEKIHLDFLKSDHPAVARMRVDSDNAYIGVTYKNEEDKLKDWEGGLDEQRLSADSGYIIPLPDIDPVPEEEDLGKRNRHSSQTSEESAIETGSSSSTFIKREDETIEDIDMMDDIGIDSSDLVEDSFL

For `Cc1ccc(NC(=O)c2ccc(CN3CCN(C)CC3)cc2)cc1Nc1nccc(-c2cccnc2)n1` [IMATINIB], the inhibition in vivo at 25 mg/kg/day (EOL1 [1]) was 99.9%, the inhibition in vivo at 50 mg/kg/day (EOL1 [2]) was 100% and the inhibition [3] was “Active”. For the same compound, the GI50 (EOL1 [4]) was < 0.001 µM, the inhibition [5] was “inactive” and the Tmax [6] was 1.02 min. The AUC(0-inf) [7] was 869 ng·h/mL, the inhibition [8] was “Active” and the bioavailability [9] was 76.5%. For the same compound, the GI50 at 72 h [10] was > 10 µM, the inhibition [11] was “Active” and the Cmax [12] was 547 ng/mL. For the same compound, the inhibition [13] was “Active”, the GI50 (NCI-H1703 [14]) was 2.1 µM and the Tmax [15] was 6.67 h. For the same compound, the inhibition [16] was “Active”, the inhibition in vivo at 100 mg/kg/day (EOL1 [17]) was 100% and the AUC(0-t) [18] was 6460 ng·h/mL. The GI50 (NCI-H1703 [19]) was 0.23 µM, the AUC(0-t) [20] was 856 ng·h/mL and the Activity (Mus musculus) was “Toxic”. The Cmax [21] was 531 ng/mL and the AUC(0-inf) [22] was 6650 ng·h/mL.

Source: ChEMBL document CHEMBL4229344 (Eur J Med Chem, 2018)
